Laboratory results from article PMC9774329 (ACS Omega, 2022).

Columns and labels:
Assay type in all cases: cell-based, human
HCT-116 cell line = assay: MTT antiproliferative assay on colon cancer cells; settings: HCT-116, MTT, 48 h; compared to 3′-O-methyltaxifolin and quercetin
How it was run: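 HCT-116 cells were seeded at 20,000 cells/well in DMEM with FBS, L-glutamine, penicillin, streptomycin and selenium chloride at 37 °C in CO2. They were exposed to test compound at 5.0–40 μg/mL for 48 h, with untreated controls. MTT (5.0 mg/mL) was added for 4 h, then DMSO […], and OD was read at 570 nm. Done in triplicate.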

[1] = tested on: colon (HCT-116) cancer cells; assay: Apoptosis confirmation by DAPI staining; settings: HCT-116, 48 h post-treatment
How it was run: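 Fixed HCT-116 cells were examined for apoptosis after 48 h compound exposure. Cells were fixed in 4% paraformaldehyde and stained in the dark with DAPI (1.0 μg/mL). Nuclear morphology was assessed by fluorescence confocal scanning microscopy.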

[2] = tested on: caspase-3 expression in HCT-116 cells; assay: Caspase-3 detection by ELISA in cell lysates; settings: HCT-116, 48 h treatment, 40 μg/mL
How it was run: (§1)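 HCT-116 cells were seeded at 50,000 cells/well in a CO2 incubator. After 24 h, at 70–80% confluence, cells received test compound at 40 μg/mL for 48 h; untreated cells served as controls. Cells were PBS-washed, detached with 0.35% trypsin and spun at 1000 rpm. Pellets were lysed 60 min and re-spun at 1000 rpm for 15 min. Lysates were assayed with human caspase-3 or caspase-9 ELISA kits, absorbance 620 nm.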

[3] = tested on: caspase-9 expression in HCT-116 cells; assay: Caspase-9 detection by ELISA in cell lysates; settings: HCT-116, 48 h treatment, 40 μg/mL
How it was run: as §1

Structure (SMILES) | reduction in the numbers of cancer cells (HCT-116 cell line) | apoptosis induction (chromatin condensation, nuclear shrinkage) by DAPI staining [1] | caspase-3 expression (ELISA, optical density) [2] | caspase-9 expression (ELISA, optical density) [3]
COc1c(-c2ccc(O)c(O)c2)oc2cc(O)cc(O)c2c1=O [Compound 5, 3-O-Methylquercetin] | significant reductions | induced apoptosis | increase | increase
COc1cc([C@H]2Oc3cc(O)cc(O)c3C(=O)[C@@H]2O)ccc1O [Compound 2, 3′-O-Methyltaxifolin] | – | induced apoptosis | increase | increase
COc1cc(O)c2c(c1)O[C@H](c1ccc(O)c(OC)c1)[C@@H](O)C2=O [Compound 1, 7,3′-Di-O-methyltaxifolin] | significant reductions | induced apoptosis | increase | increase
O=c1c(O)c(-c2ccc(O)c(O)c2)oc2cc(O)cc(O)c12 [Compound 6, Quercetin] | – | induced apoptosis | increase | increase
O=C1c2c(O)cc(O)cc2OC(c2ccc(O)c(O)c2)C1O (stereo not shown) [Compound 4, Dihydroquercetin (taxifolin)] | significant reductions | induced apoptosis | increase | increase
COc1cc(O)c2c(c1)O[C@H](c1ccc(O)c(O)c1)[C@@H](O)C2=O [Compound 3, 7-O-Methyltaxifolin] | significant reductions | induced apoptosis | increase | increase
